CFTR F508del cor – correctors of CFTR F508del function in bronchial epithelial cells. activity (quench increase), % at 7.58 µM. AID 720511. 350,000 compounds, 0.36% hits. CFBE cells, YFP halide quenching; stimulated with forskolin plus potentiator P3; % fluorescence drop versus neutral controls;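 active means mean added fluorescence quench of at least 8% versus neutral control, with both replicates also reaching 8%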;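 further: cells transiently co-express mutant CFTR-F508del with the halide-sensitive YFP; corrector assay measuring rescue of mutant channel to the surface after 24 h compound exposure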
Ecoli rRNA inh – inhibits bacterial ribosomal RNA function over humanized ribosomes; E. coli WT GFP vs humanized-ribosome RFP mutants, fluorescence, 24 h; active compounds read low; DMSO median 0, no signal -100; GFP signal change (wild-type ribosome), % (concentration not given with the values); 350,000 compounds, 1.6% hits;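 active means significant combined selectivity score with lowered wild-type GFP, culture density cut under 30%, mutant RFP and density less affected; inactive means any of these conditions unmet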
Cneo AK release – causes C. neoformans cell lysis. adenylate kinase release luminescence, 4 h; normalised: neutral wells 0, clomiphene wells 100. lysis activity, % at 15 µM. 360,000 compounds, 0.2% hits;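 active means mean lysis activity across replicates of at least 80%, whatever share of replicates individually reach that level; inactive means mean lysis activity below 80%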
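Assay system: log-phase C. neoformans yeast / Quantity: yeast cell density of 5 × 10^6 cells/mL / Medium: fresh YPD growth medium / Compound: single dose / Timing: static 4 h at 37 °C with compound, 1 h detection / Measured by: adenylate kinase release luminescence / Read-out: lysis from increased AK signal / Benchmarks: Clomiphene as positive lysis control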
CaV13 ICDI inh – Disruptors of the CACNA1D IQ motif to Ca2+-dependent inactivation inhibitor domain association, primary screening, Förster resonance energy transfer in intact living …; HEK cells, CFP/YFP FRET ICDI-IQ, plate reader, 10 min; percent FRET-ratio fall versus neutral wells; 340,000 compounds, 0.098% hits; inhibition, % at 12.3 µM;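 active means mean replicate inhibition of at least 30% and at least 1% of replicates passing that level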;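 further: 0% = median of the neutral control wells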
* hit, by the source's call; nt = no result shown; ! = not confirmed by another sample. Rows were chosen to be rich in hits. Some 1.7% of all compounds tested hit in one or more screens of this group.

SMILES	CFTR F508del cor	Ecoli rRNA inh	Cneo AK release	CaV13 ICDI inh
Cc1cc(=O)oc2c(C)c(OC(C)C(=O)NCC3CCC(C(=O)O)CC3)ccc12 (stereo not drawn)	-2	nt	-1	nt
C[C@@H]1CN([C@H](C)CO)C(=O)Cc2cc(NC(=O)CCCCCC(=O)Nc3ccccc3N)ccc2O[C@@H]1CN(C)S(=O)(=O)c1ccc(Cl)cc1	-3	-3	nt	nt
COc1ccccc1C1CCN(Cc2ccccc2)CC1	0	3	-1	-18
COC(=O)CNc1cc(S(=O)(=O)N2CCCCC2)ccc1Oc1ccc(C(=O)OC)cc1	8.7*	-3	3	-4
COc1ccc(CNC(=O)N(C)C[C@@H]2OCc3ccccc3-c3c(n(C)c4ccccc34)C(=O)N([C@H](C)CO)C[C@@H]2C)cc1	1	1	59	nt
CN(c1cccc(NC(=O)c2ccc(N(C)S(=O)(=O)c3ccccc3)cc2)c1)S(C)(=O)=O	-4	-17*	nt	5
S=c1[nH]nc(-c2ccco2)n1/N=C/C(Cl)=C/c1ccccc1	-4	-36*	-5	-3
O=S(=O)(Nc1ccn(-c2ccccc2)n1)c1ccc(Br)cc1	-2	-46*	0	-7
CO[C@H]1CN(C)C(=O)c2ccc(NS(=O)(=O)c3ccccc3)cc2OC[C@H](C)N(C)C[C@H]1C	-3	1	nt	nt
Cc1nn(-c2cc(C(F)(F)F)ccc2Cl)c2nc(C(Cl)(Cl)Cl)[nH]c(=O)c12	-1	-15*	nt	-2
C[C@H]1CN([C@@H](C)CO)C(=O)Cc2cc(NC(=O)CCCCCC(=O)Nc3ccccc3N)ccc2O[C@H]1CN(C)CC1CC1	1	2	nt	nt
COc1ccc(CN2CN(S(=O)(=O)c3cccs3)c3nc4ccccc4nc32)cc1	0	-42*	nt	-3
COc1cc2c(C#CCCO)c(-c3ccsc3)oc(=O)c2cc1OC	14*	-8	-1	-11
Cc1cc(/C=C(/C#N)c2cccc(F)c2)c(C)n1-c1cccnc1	0	-35*	2	-7
CCNC(=O)C[C@H]1C=C[C@@H](NS(=O)(=O)c2ccc(C)cc2)[C@@H](CO)O1	0	-2	0	nt
CCSc1nc2c(cnn2-c2ccccc2)c(=O)n1N	-1	-17*	-2	-4
Cc1noc(C)c1S(=O)(=O)N(C)C[C@H]1Oc2ccc(NC(=O)c3ccncc3)cc2C(=O)N([C@H](C)CO)C[C@@H]1C	nt	7	nt	nt
CNC[C@H]1OCCCC[C@H](C)Oc2ccc(NC(=O)Cc3ccccc3)cc2C(=O)N([C@H](C)CO)C[C@@H]1C	2	3	108*	nt
O=C(C[C@H]1C[C@H]2c3cc(NC(=O)Cc4ccncc4)ccc3O[C@H]2[C@@H](CO)O1)NCCN1CCCCC1	1	9	55	nt
Cc1ccc(C(=O)Nc2ncc([N+](=O)[O-])s2)cc1	-3	-52*	-10	-5
Cc1ccc(C)c(NC(=O)CSc2nc3c(c(=O)n2C)SC(C)C3)c1 (stereo not drawn)	8.7*	4	-3	-6
CCCS(=O)(=O)c1ccc(COC(=O)c2cccc(NC(=O)C(C)C)c2)cc1	-1	-39*	nt	-7
Cc1noc(C)c1NC(=O)N(C)C[C@@H]1Oc2ccc(NC(=O)NC(C)C)cc2CC(=O)N([C@@H](C)CO)C[C@@H]1C	-1	nt	106*	nt
Cc1ccc(S(=O)(=O)N2CCN(Cc3cccc(F)c3)CC2)cc1	1	-28*	-5	-5
CC(C)NC(=O)N(C)C[C@H]1Oc2c(NS(=O)(=O)c3ccc(Cl)cc3)cccc2C(=O)N([C@@H](C)CO)C[C@@H]1C	-5	-3	105*	nt
SMILES	CFTR F508del cor	Ecoli rRNA inh	Cneo AK release	CaV13 ICDI inh
COc1ccc2[nH]c3c(NCCC4=CCCCC4)ncnc3c2c1	-2	-54*	nt	-4
CCC1COC(c2cccn2Cc2ccc(Cl)cc2)=N1 (stereo not drawn)	2	-22*	-7	-6
Cc1ccc(S(=O)(=O)N(C)C[C@@H]2OCCCC[C@H](C)Oc3ccc(NC(=O)CCC(F)(F)F)cc3C(=O)N([C@H](C)CO)C[C@H]2C)cc1	3	-2	62	nt
Cc1cccc(NC(=O)C2CCCCN2S(=O)(=O)c2ccccc2)c1C (stereo not drawn)	0	-11	0	-4
O=S(=O)(Nc1ccc(-c2nc3cccnc3s2)cc1)c1cccs1	-2	-3	0	-3
CCOc1ccc(C(=O)c2cc3ccc(O)cc3oc2=O)cc1	1	-26	nt	90*
Cc1cc(C(=O)CSc2nnnn2-c2ccccc2)c(C)n1CCc1ccccc1	nt	nt	-1	-5
COc1ccc(/C=C/C(=O)Nc2ccccc2)cc1S(=O)(=O)N1CCOCC1	-2	-18*	nt	-13
CC(=O)n1cc(/C=N/NC(=O)c2cccc(O)c2)c2ccccc21	2	-23*	-3	-2
Nc1nc(SCc2ccc(Cl)c(Cl)c2)n[nH]1	0	-37*	nt	-3
COc1cc2c(c(OC)c1OC)-c1ccc(OC)c(=O)cc1C(NC(C)=O)CC2 (stereo not drawn)	1	0	0	-4
CC(C)C[C@@H]1COCc2cn(nn2)CC[C@H](Cc2cccc(Cl)c2)C(=O)N1	nt	0	nt	nt
CCC1(C)Cc2c(C#N)c(SC)nc(N3CCOCC3)c2CO1 (stereo not drawn)	3	-40*	0	-20
Nc1c(-c2ccccc2)c(CSc2nc3ccccc3[nH]2)nn1-c1ccc(Cl)cc1	nt	-19*	nt	-3
COc1ccc(NS(=O)(=O)c2cc(NC(=O)CCNC(=O)c3ccco3)ccc2OC)cc1	0	-1	0	-13
CCC(=O)N1CCC2(CC1)CN(C(=O)c1ccccn1)[C@@H](CO)c1c2c2ccc(OC)cc2n1C	nt	3	nt	nt
CCOC(=O)c1c(C)[nH]c(C(=O)COC(=O)c2cnc(C)cn2)c1C	nt	nt	1	-6
N#Cc1c(N)nc2c(c1N)CC(=O)N2c1ccccc1-c1ccccc1	nt	nt	3	-6
COCC(=O)N1[C@H](CO)[C@H]2c3ccccc3N(C(=O)c3cccc(OC)c3)C[C@H]21	-2	2	-2	nt
C[C@@H]1CN([C@@H](C)CO)C(=O)c2cc(NC(=O)c3ccncc3)ccc2O[C@@H]1CN(C)C(=O)Nc1ccc(C(F)(F)F)cc1	6	-5	1	nt
CC(C)[C@H]1C(=O)N[C@@H](c2ccc3c(c2)OCO3)CC=CC[C@@H](C)Oc2ccccc2C(=O)N1C (mixture of isomers)	nt	-2	nt	nt
COc1ccc(OC)c(-c2nc(CN3CCCCC3c3cccnc3)c(C)o2)c1 (stereo not drawn)	1	-5	nt	-4
